CHOP inhibitor: inhibitors of CHOP induction in ER stress response; inhibition, % at 10 µM; 3.8% of 220,000 active; CHO-K1 CHOP-promoter luciferase, tunicamycin-induced, 15-18 h;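 active = compounds that reduced the stress-induced luciferase reporter signal by more than about 70% of percent inhibition, limit read from the data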;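 note: 0% = tunicamycin plus vehicle and 100% = wells without tunicamycin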
CHOP UPR activ: apoptotic UPR (CHOP) activation. 0.34% of 330,000 active. activation, % at 10 µM. AID 449763. CHO-CHOP luciferase reporter, luminescence; percent of tunicamycin response over DMSO baseline;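 active = at 10 µM dose, activation of 40% or more, normalized to positive control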;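 note: 100% = tunicamycin at 10 µg/mL and 0% = DMSO alone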
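Evaluation: % reporter activation, DMSO baseline versus tunicamycin full activation; System: CHO-CHOP luciferase reporter cell line; Input: 500 cells/well; Incubation: 6 h compound treatment, 37 °C; Measured by: Steady-Glo luciferase luminescence; Dosing: one dose, 10 µM in 0.5% DMSO; Buffer or medium: F12 medium, 10% FBS; Benchmarks: positive tunicamycin 10 µg/mL, negative DMSO alone.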
UPR XBP1 act: activators of adaptive arm of unfolded protein response (XBP1); CHO-XBP1 luciferase reporter, IRE1-XBP1 UPR activation, luminescence; percent of tunicamycin response, DMSO as zero; activation, % at 20 µM; AID 463104; 0.33% of 330,000 active;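 active = versus positive control, 20 µM dose yields 30% or more activation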;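 note: 100% = tunicamycin at 10 µg/mL and 0% = DMSO only wells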
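Material: CHO cell line with stable XBP1 luciferase reporter; buffer or medium: F12 medium containing 10% fetal bovine serum; compound: single point, 20 µM final compound, 1% DMSO; incubation: 6 h treatment, 37 °C; measured by: glow luminescence from Steady-Glo reagent; evaluation: activation, % of tunicamycin; control set: tunicamycin high, DMSO low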
Jurkat NFkB inh: lowers PMA/ionomycin-induced NF-kB signal in Jurkat cells. inhibition, % at 4 µM. 0.53% of 330,000 active. PMA/ionomycin-induced NF-kB luciferase reporter, luminescence; in the data active = inhibition above about 50%
697 NFkB inh: inhibitors of the PMA/ionomycin-induced NF-kB reporter in 697 B cells. 697 B-cell NF-kB luciferase reporter, 16 h. inhibition, % at 4 µM. 0.33% of 330,000 active; in the data active = inhibition above about 35%
CHOP inh conf: confirmation of CHOP induction inhibitors. 45% of 2,100 active. inhibition, % at 10 µM. shares compounds with CHOP inhibitor. AID 504437. CHO-CHOP promoter luciferase reporter, tunicamycin-induced, luminescence;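 active = mean of three repeat readings of reporter signal inhibition above a set limit, cut at about 70% in these data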;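 note: 0% = tunicamycin plus vehicle and 100% = wells lacking tunicamycin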
Jurkat NFkB conf: inhibitors of the PMA/ionomycin-induced NF-kB reporter in Jurkat cells, retest | shares compounds with Jurkat NFkB inh | 27% of 2,700 active | Jurkat NF-kB luciferase, 16 h | inhibition, % at 4 µM;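 active = inhibition reaching about 45% at 4 µM in either replicate, limit read from the data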;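 note: plate controls were PMA/ionomycin stimulated DMSO wells for no effect and unstimulated DMSO wells for full effect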
697 NFkB conf: lowers PMA/ionomycin-induced NF-kB signal in 697 B cells; shares compounds with 697 NFkB inh; 697 B-cell NF-kB luciferase, 16 h; inhibition, % at 4 µM; 35% of 2,000 active; in the data active = inhibition mostly above about 28%, no sharp cut-off; inactive = mostly below about 22%
CHOP UPR conf: apoptotic UPR (CHOP) activation, confirmed; shares compounds with CHOP UPR activ; CHO-CHOP cells, CHOP-luciferase reporter luminescence; percent of tunicamycin response, DMSO as zero; activation, % at 10 µM; 64% of 1,000 active; in the data active = activation above about 33%;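 note: 0% = DMSO wells and 100% = tunicamycin 10 µg/mL wells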
XBP1 UPR conf: adaptive UPR (XBP1) activation, confirmed. shares compounds with UPR XBP1 act. CHO-XBP1 IRE1-XBP1 luciferase reporter, luminescence. activation, % at 20 µM. 63% of 1,000 active. AID 485299;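 active = reporter signal at least 30% of the positive control's activation in two or more of four replicate wells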;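 note: plate controls were DMSO negative control for no effect and tunicamycin 10 µg/mL positive control for full effect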
The depositor's hits bear a star; . = not tested or not shown. Shown is part of a subset that was picked to be rich in hits.

SMILES | CHOP inhibitor | CHOP UPR activ | UPR XBP1 act | Jurkat NFkB inh | 697 NFkB inh | CHOP inh conf | XBP1 UPR conf | others
CC1CN(S(=O)(=O)c2ccc(C(=O)Nc3nc(-c4cc5ccccc5o4)cs3)cc2)CC(C)O1 (centres undefined) | 107* | 13 | 48* | 43 | 74* | 73* | 134* | 697 NFkB conf=51*
CC(C)(C)C(=O)N/C(N)=N/c1nc2ccccc2o1 | 3 | 4 | -1 | -156 | -226 | . | . | Jurkat NFkB conf=-141
N#CCC(=O)N/N=C/c1c(-c2ccccc2)n(-c2ccccc2)c2ccccc12 | . | 5 | -1 | 0 | -19 | . | .
Cc1cc(N2CCN(C)CC2)ccc1NC(=O)c1cccc(S(=O)(=O)N2CCc3ccccc3C2)c1 | 104* | 2 | 34* | -6 | -22 | -47 | 4
CC(C)c1ccc(-c2cc(C(=O)N3N=C(C(F)F)CC3(O)C(F)F)c3ccccc3n2)cc1 (centres undefined) | 99* | 4 | 39* | -47 | -57 | 105* | 13
Cc1ccc(-c2cc(-c3ccccc3Cl)[nH]n2)c(O)c1 | -23 | 3 | 2 | -143 | -163 | . | .
O=C(Nc1nc2ccccc2[nH]1)c1ccc(OC(F)F)cc1 | . | 2 | -6 | -165 | -325 | . | . | Jurkat NFkB conf=-94;697 NFkB conf=-397
Cc1ccc2nc(SCC(=O)Nc3cc(C(F)(F)F)ccc3N3CCOCC3)[nH]c2c1 | . | 2 | 35* | 52* | -47 | 10 | 40* | Jurkat NFkB conf=56*
CCOC(=O)c1cc2c(ccn2C)n1CC(=O)N1CCCC(C)C1 (centres undefined) | 9 | 1 | -1 | -8 | 2 | . | .
COc1ccc(Cn2c(SCc3cc(C)ccc3C)nc3cc(OC)c(OC)cc3c2=N)cc1 | 104* | 20 | 100* | 44 | -17 | 123* | 67*
Cc1cc(N2CCN(c3ccc([N+](=O)[O-])c4cccnc34)CC2)c2ccccc2n1 | 105* | 42* | 104* | 22 | -61 | 54 | 62* | CHOP UPR conf=53*
Cc1nc2c(-c3ccccc3)cnn2c(N)c1-c1ccccc1 | . | -5 | -10 | -97 | -428 | . | . | 697 NFkB conf=-248
Cc1ccccc1Nc1nc(N)nc(-c2oc3ccccc3c2C)n1 | 26 | 7 | -3 | -65 | -91 | . | .
CCc1ccc(NC(=O)C(CC)Sc2nc3cc4c(cc3c(=O)n2Cc2ccco2)OCO4)cc1 (centres undefined) | 96* | 96* | 106* | 14 | 18 | -60 | 127* | CHOP UPR conf=88*
COc1ccc(/C=C(\C#N)C(=O)NCCc2ccccc2)cc1OCc1ccccc1 | -1 | 0 | -2 | 5 | 15 | . | .
Cc1ccc(-c2cc(-c3ccccc3)no2)cc1 | . | 0 | -5 | -203 | -426 | . | . | Jurkat NFkB conf=-149;697 NFkB conf=-362
Clc1ccc(/C=C/c2nc3ccccc3[nH]2)cc1 | 37 | -3 | -4 | -195 | -366 | . | . | Jurkat NFkB conf=-111;697 NFkB conf=-333
Cc1cc(Cl)ccc1NC(=O)CN1CCCC1 | . | -1 | -5 | -6 | 8 | . | .
COC(=O)c1cn[nH]c1NC(=S)Nc1ccc(C)cc1Cl | -34 | 2 | -2 | -205 | -413 | . | . | Jurkat NFkB conf=-143;697 NFkB conf=-233
CCOc1cccc(C(=O)Nc2cccc(-c3nnc(-c4ccc(C)cc4)o3)c2)c1 | 105* | 136* | 162* | 15 | -24 | 103* | 160* | CHOP UPR conf=54*
Cc1ccc(-c2csc(N/N=C/c3ccco3)n2)c(C)c1 | 27 | 3 | 3 | -89 | -403 | . | . | 697 NFkB conf=-20
Cc1ccc(C(=O)/C=C/Nc2ccc3c(c2)OCO3)cc1 | 44 | 1 | -8 | -205 | -376 | . | . | Jurkat NFkB conf=-23;697 NFkB conf=-76
CC(C)=CCCC1(C)C=Cc2c(c(C)cc3c2[nH]c2cc(O)ccc23)O1 (centres undefined) | 104* | 4 | 63* | -29 | -17 | 119* | 67*
O=C(CN1C(=O)/C(=C/c2ccccc2)SC1=S)Nc1cccnc1 | 28 | -2 | -1 | -4 | 9 | . | .
CC1CCc2cc(F)ccc2N1C(=O)CSc1nnc2c(n1)[nH]c1ccc(F)cc12 (centres undefined) | 101* | 2 | 67* | 7 | 17 | 110* | 51*
SMILES | CHOP inhibitor | CHOP UPR activ | UPR XBP1 act | Jurkat NFkB inh | 697 NFkB inh | CHOP inh conf | XBP1 UPR conf | others
Cc1ccccc1OCc1n(CC(=O)OC2CC(C)CCC2C(C)C)c2ccccc2[n+]1C (centres undefined) | 108* | 7 | 45* | 15 | -39 | 137* | 22
Cc1ccc2cc3cc(C(=O)N4CCCCC4C)oc3nc2c1 (centres undefined) | -8 | 3 | -1 | -210 | -329 | . | . | Jurkat NFkB conf=-160;697 NFkB conf=-290
CCOC(=O)c1nnc(-c2ccccc2)nc1Oc1ccc(Cl)cc1 | 106* | 31 | 72* | -18 | -45 | -4 | 85*
CC(C)CC(=O)NC(c1ccccc1)c1c(O)ccc2ccccc12 (centres undefined) | . | 1 | -5 | -15 | 1 | . | .
Cc1ccc(-c2[nH]ncc2/C=N/n2c(COc3ccccc3)nc3ccccc3c2=O)cc1 | 99* | 5 | 37* | 19 | 10 | 108* | 45*
CCc1ccc(-c2nc(CN3CCC(C(=O)NCCN(CC)c4ccccc4)CC3)c(C)o2)cc1 | 98* | 4 | 57* | 7 | -13 | 105* | 35*
Cc1cnc(NC(=O)c2cc3c(C)nn(Cc4ccccc4Cl)c3s2)s1 | 104* | 4 | 43* | -7 | 2 | 9 | 82*
CC1CCN(c2ccc3c(c2)S(=O)(=O)c2ccccc2C3=O)CC1 | . | 3 | 11 | -211 | -196 | . | . | Jurkat NFkB conf=-83
CCCCn1c(N)c(N(CCC(C)C)C(=O)c2ccc([N+](=O)[O-])s2)c(=O)[nH]c1=O | . | 2 | 1 | 11 | 8 | . | .
Cc1cc(C)n(-c2nnc(NC(C)(C)C)nn2)n1 | -17 | 3 | -4 | -25 | 1 | . | .
CC(C)Oc1cc(O)c2c(=O)c(-c3ccc(O)cc3)coc2c1 | . | 8 | 6 | -33 | -285 | 20 | . | 697 NFkB conf=-191
Cc1ccc(NC(=O)c2cnn(-c3ccccc3)c2C)cc1 | . | 0 | -9 | -153 | -264 | . | . | Jurkat NFkB conf=-105;697 NFkB conf=-307

High-throughput results deposited in PubChem BioAssay by several laboratories.
